From ChEMBL document CHEMBL1132573, “Novel antitumor 2-cyanoaziridine-1-carboxamides” (J Med Chem, 1999)

What was measured:
[1] = test system: OVCAR-3; experiment: Inhibition of cell growth in (OVCAR-3) ovarian cell line; type: functional, cell-based; settings: Homo sapiens
[2] = test system: MCF7; experiment: Inhibition of cell growth in drug sensitive MCF-7 breast cell line; type: functional, cell-based; settings: Homo sapiens
[3] = test system: RPMI-8226; experiment: Inhibition of cell growth in drug sensitive 8226 myeloma cell line; type: functional, cell-based; settings: Homo sapiens
[4] = test system: A-375; experiment: Inhibition of cell growth in (A375) melan cell line; type: functional, cell-based; settings: Homo sapiens
[5] = test system: MCF7; experiment: Inhibition of cell growth in (MCF7 breast) dox cell line; type: functional, cell-based; settings: Homo sapiens
[6] = test system: A549; experiment: Inhibition of cell growth in (A-549) lung cell line; type: functional, cell-based; settings: Homo sapiens
[7] = test system: WiDr; experiment: Inhibition of cell growth in drug resistant WiDr colon cell line; type: functional, cell-based; settings: Homo sapiens
[8] = test system: L1210; experiment: Inhibition of cell growth in drug sensitive L1210 leukemia cell line determined by MTT assay; type: functional, cell-based; settings: Mus musculus
[9] = test system: L1210; experiment: Inhibition of cell growth in (L1210 leukemia) MDR cells determined by MTT assay; type: functional, cell-based; settings: Mus musculus
[10] = test system: RPMI-8226; experiment: Inhibition of cell growth in drug resistant 8226 myeloma cell line; type: functional, cell-based; settings: Homo sapiens
[11] = test system: MCF7; experiment: Inhibition of cell growth in (MCF7 breast) mitox cell line; type: functional, cell-based; settings: Homo sapiens
[12] = test system: WiDr; experiment: Inhibition of cell growth in drug sensitive WiDr colon cell line; type: functional, cell-based; settings: Homo sapiens
[13] = Number of colony forming cells of human lung tumor showing sensitivity among the 2 colony forming cells tested in vitro at compound concentration of 0.2 uM; type: functional
Summary of the method: (§1)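 Fresh human tumor specimens from patients at the Arizona Cancer Center, run in the human tumor cloning (colony-forming) assay by a standard protocol. Read-out was [3H]thymine uptake by tumor-colony-forming cells.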

[14] = Number of colony forming cells of human ovary tumor showing sensitivity among the 10 colony forming cells tested in vitro at compound concentration of 0.2 uM; type: functional, Female gonad; summary of the method: as §1
[15] = Number of colony forming cells of human myeloma tumor showing sensitivity among the 2 colony forming cells tested in vitro at compound concentration of 2.0 uM; type: functional; summary of the method: as §1
[16] = Number of colony forming cells of human ovary tumor showing sensitivity among the 11 colony forming cells tested in vitro at compound concentration of 2.0 uM; type: functional, Female gonad; summary of the method: as §1
[17] = Number of colony forming cells of human stomach tumor showing sensitivity among the 1 colony forming cells tested in vitro at compound concentration of 0.2 uM; type: functional
Summary of the method: (§2)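 Fresh human tumor specimens, obtained from patients at the Arizona Cancer Center, were tested as tumor-colony-forming cells in the human tumor cloning assay. Sensitivity was scored as a 50% or greater decrease in […] uptake by treated colony-forming cells relative to untreated control colony-forming cells. The value is the count of sensitive specimens among those tested.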

[18] = Number of colony forming cells of human stomach tumor showing sensitivity among the 1 colony forming cells tested in vitro at compound concentration of 2.0 uM; type: functional; summary of the method: as §2
[19] = Number of colony forming cells of human melanoma tumor showing sensitivity among the 10 colony forming cells tested in vitro at compound concentration of 2.0 uM; type: functional; summary of the method: as §1
[20] = Number of colony forming cells of human sarcoma tumor showing sensitivity among the 2 colony forming cells tested in vitro at compound concentration of 0.2 uM; type: functional; summary of the method: as §2
[21] = Number of colony forming cells of human gynecologic tumor showing sensitivity among the 4 colony forming cells tested in vitro at compound concentration of 2.0 uM; type: functional; summary of the method: as §1
[22] = Number of colony forming cells of human ovary tumor showing sensitivity among the 10 colony forming cells tested in vitro at compound concentration of 20 uM; type: functional, Female gonad; summary of the method: as §1
[23] = Number of colony forming cells of human myeloma tumor showing sensitivity among the 2 colony forming cells tested in vitro at compound concentration of 0.2 uM; type: functional; summary of the method: as §1
[24] = test system: Breast carcinoma cell; experiment: Number of colony forming cells of human breast tumor showing sensitivity among the 4 colony forming cells tested in vitro at compound concentration of 2.0 uM; type: functional; summary of the method: as §1
[25] = Number of colony forming cells of human sarcoma tumor showing sensitivity among the 8 colony forming cells tested in vitro at compound concentration of 2.0 uM; type: functional; summary of the method: as §2
[26] = Number of colony forming cells of human melanoma tumor showing sensitivity among the 10 colony forming cells tested in vitro at compound concentration of 20 uM; type: functional; summary of the method: as §1
[27] = test system: Breast carcinoma cell; experiment: Number of colony forming cells of human breast tumor showing sensitivity among the 4 colony forming cells tested in vitro at compound concentration of 0.2 uM; type: functional; summary of the method: as §1
[28] = Number of colony forming cells of human gynecologic tumor showing sensitivity among the 4 colony forming cells tested in vitro at compound concentration of 20 uM; type: functional; summary of the method: as §1
[29] = Number of colony forming cells of human lung tumor showing sensitivity among the 2 colony forming cells tested in vitro at compound concentration of 20 uM; type: functional; summary of the method: as §1
[30] = Number of colony forming cells of human myeloma tumor showing sensitivity among the 2 colony forming cells tested in vitro at compound concentration of 20 uM; type: functional; summary of the method: as §1
[31] = Number of colony forming cells of human melanoma tumor showing sensitivity among the 5 colony forming cells tested in vitro at compound concentration of 0.2 uM; type: functional; summary of the method: as §1
[32] = Number of colony forming cells of human stomach tumor showing sensitivity among the 1 colony forming cells tested in vitro at compound concentration of 20 uM; type: functional; summary of the method: as §2
[33] = test system: Breast carcinoma cell; experiment: Number of colony forming cells of human breast tumor showing sensitivity among the 4 colony forming cells tested in vitro at compound concentration of 20 uM; type: functional; summary of the method: as §1
[34] = Number of colony forming cells of human lung tumor showing sensitivity among the 2 colony forming cells tested in vitro at compound concentration of 2.0 uM; type: functional; summary of the method: as §1
[35] = Number of colony forming cells of human sarcoma tumor showing sensitivity among the 8 colony forming cells tested in vitro at compound concentration of 20 uM; type: functional; summary of the method: as §2
[36] = Number of colony forming cells of human gynecologic tumor showing sensitivity among the 4 colony forming cells tested in vitro at compound concentration of 0.2 uM; type: functional; summary of the method: as §1
[37] = test system: L1210; experiment: Cytotoxicity was measured as 50% inhibition of cell growth in drug sensitive L1210 leukemia cell line and is determined by MTT assay; type: functional, cell-based, Homo sapiens; settings: Mus musculus
[38] = test system: MCF7; experiment: Cytotoxicity was measured as 50% inhibition of cell growth in drug sensitive MCF-7 breast cell line; type: functional, cell-based, Mus musculus; settings: Homo sapiens

SMILES: N#CC1CN1C(=O)Nc1ccc([N+](=O)[O-])cc1 (stereo not drawn)
- IC50 [1]: 6.5 µM
- IC50 [2]: 3 µM
- IC50 [3]: 9.1 µM
- IC50 [4]: 3.9 µM
- IC50 [5]: 3 µM
- IC50 [6]: 3.9 µM
- IC50 [7]: 3.7 µM
- IC50 [8]: 2.6 µM
- IC50 [9]: 2.6 µM
- IC50 [10]: 8.6 µM
- IC50 [11]: 3 µM
- IC50 [12]: 4.3 µM

SMILES: N#CC1CN1C(=O)Nc1ccc(Cl)c(Cl)c1 (stereo not drawn)
- IC50 [1]: 5.6 µM
- IC50 [2]: 4.6 µM
- IC50 [3]: 1.1 µM
- IC50 [4]: 5.9 µM
- IC50 [5]: 7.2 µM
- IC50 [6]: 7.5 µM
- IC50 [7]: 14 µM
- IC50 [8]: 2.6 µM
- IC50 [9]: 7.2 µM
- IC50 [10]: 2.7 µM
- IC50 [11]: 4.4 µM
- IC50 [12]: 7 µM

SMILES: N#CC1CN1C(=O)Nc1ccc(S(N)(=O)=O)cc1 (stereo not drawn)
- IC50 [1]: 188 µM
- IC50 [2]: > 15 µM
- IC50 [3]: > 38 µM
- IC50 [4]: 188 µM
- IC50 [5]: > 15 µM
- IC50 [6]: > 38 µM
- IC50 [7]: > 38 µM
- IC50 [8]: > 38 µM
- IC50 [9]: > 38 µM
- IC50 [10]: > 38 µM
- IC50 [11]: > 15 µM
- IC50 [12]: > 38 µM

SMILES: N#CC1CN1C(=O)Nc1cccnc1 (stereo not drawn)
- IC50 [1]: 10 µM
- IC50 [2]: 4.2 µM
- IC50 [3]: 12 µM
- IC50 [4]: 12 µM
- IC50 [5]: 6.6 µM
- IC50 [6]: 16 µM
- IC50 [7]: 18 µM
- IC50 [8]: 11 µM
- IC50 [9]: 16 µM
- IC50 [10]: 15 µM
- IC50 [11]: 5.4 µM
- IC50 [12]: 6 µM

SMILES: CC(=O)c1cccc(NC(=O)N2CC2C#N)c1 (stereo not drawn)
- IC50 [1]: 10 µM
- IC50 [2]: 3.6 µM
- IC50 [3]: 8.7 µM
- IC50 [4]: 7.9 µM
- IC50 [5]: 3.2 µM
- IC50 [6]: 5.6 µM
- IC50 [7]: 9 µM
- IC50 [8]: 9.6 µM
- IC50 [9]: 7.9 µM
- IC50 [10]: 9.6 µM
- IC50 [11]: 3.5 µM
- IC50 [12]: 3.3 µM

SMILES: CNC(=O)N1CC1C#N (stereo not drawn)
- IC50 [1]: 14 µM
- IC50 [2]: 27 µM
- IC50 [3]: 26 µM
- IC50 [4]: 17 µM
- IC50 [5]: 17 µM
- IC50 [6]: 22 µM
- IC50 [7]: 23 µM
- IC50 [8]: 8.7 µM
- IC50 [9]: 21 µM
- IC50 [10]: 26 µM
- IC50 [11]: 18 µM
- IC50 [12]: 21 µM

SMILES: COC(=O)c1ccccc1NC(=O)N1CC1C#N (stereo not drawn)
- IC50 [1]: > 39 µM
- IC50 [2]: > 16 µM
- IC50 [3]: > 39 µM
- IC50 [4]: > 39 µM
- IC50 [5]: > 16 µM
- IC50 [6]: > 41 µM
- IC50 [7]: > 41 µM
- IC50 [8]: > 39 µM
- IC50 [9]: > 39 µM
- IC50 [10]: > 39 µM
- IC50 [11]: > 16 µM
- IC50 [12]: 40 µM

SMILES: N#CC1CN1C(=O)Nc1ccccc1 (stereo not drawn)
- Sensitivity [13]: 0
- Sensitivity [14]: 3
- IC50 [1]: 6.8 µM
- IC50 [2]: 2.9 µM
- IC50 [3]: 5.3 µM
- Sensitivity [15]: 2
- Sensitivity [16]: 10
- Sensitivity [17]: 1
- Sensitivity [18]: 1
- Sensitivity [19]: 8
- IC50 [4]: 11 µM
- IC50 [5]: 2.6 µM
- IC50 [6]: 9 µM
- Sensitivity [20]: 2
- Sensitivity [21]: 2
- Sensitivity [22]: 10
- Sensitivity [23]: 2
- Sensitivity [24]: 2
- Sensitivity [25]: 4
- Sensitivity [26]: 10
- IC50 [7]: 12 µM
- IC50 [8]: 1.2 µM
- Sensitivity [27]: 2
- IC50 [9]: 11 µM
- Sensitivity [28]: 3
- Sensitivity [29]: 2
- IC50 [10]: 8 µM
- Sensitivity [30]: 2
- Sensitivity [31]: 3
- Sensitivity [32]: 1
- Sensitivity [33]: 3
- Sensitivity [34]: 1
- Sensitivity [35]: 5
- IC50 [11]: 4.3 µM
- IC50 [12]: 5 µM
- Sensitivity [36]: 0

SMILES: CCNC(=O)N1CC1C#N (stereo not drawn)
- IC50 [1]: 14 µM
- IC50 [2]: 29 µM
- IC50 [3]: 22 µM
- IC50 [4]: 36 µM
- IC50 [5]: 20 µM
- IC50 [6]: 18 µM
- IC50 [7]: 7 µM
- IC50 [8]: 14 µM
- IC50 [9]: 14 µM
- IC50 [10]: 26 µM
- IC50 [11]: 10 µM
- IC50 [12]: 4 µM

SMILES: CCOC(=O)CNC(=O)N1CC1C#N (stereo not drawn)
- IC50 [37]: 13 µM
- IC50 [3]: 25 µM
- IC50 [4]: 51 µM
- IC50 [5]: 17 µM
- IC50 [6]: 24 µM
- IC50 [38]: 15 µM
- IC50 [7]: 33 µM
- IC50 [9]: 13 µM
- IC50 [10]: 30 µM
- IC50 [11]: 11 µM
- IC50 [12]: 31 µM
